Measured values from ChEMBL document CHEMBL1148973, “Bioactive friedolanostanes and 11(10-->8)-abeolanostanes from the bark of Garcinia speciosa” (2004).

Columns and labels:
Assay type in all cases: functional
[1] = system: NCI-H460; test: Cytotoxicity against human NCI-H460 cells after 48 hrs by SRB assay; details: NCI-H460, 48 h
In short: (§1)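 SRB growth-inhibition assay following the NCI screen protocol. Cells were kept adherent in RPMI-1640 with 5% heat-inactivated FBS and 2 mM glutamine at 37 °C under 5% CO2. Plating density was 1.5 × 10^5 cells/mL for MCF-7 and SF-268 and 7.5 × 10^4 cells/mL for NCI-H-460. Cells attached overnight, then received five concentrations (top 100 µM) for 48 h. Cells were fixed in situ, stained with SRB and the bound dye solubilised. GI50 was taken from dose-response curves. Doxorubicin served as positive control.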

[2] = system: MCF7; test: Cytotoxicity against human MCF7 cells after 48 hrs by SRB assay; details: MCF7, 48 h; in short: as §1
[3] = system: SF-268; test: Cytotoxicity against human SF268 cells after 48 hrs by SRB assay; details: SF-268, 48 h; in short: as §1
[4] = system: MCF7; test: Induction of apoptosis in human MCF7 cells assessed as fragmentation of genomic DNA at 19.4 uM after 48 hrs by TUNEL assay
In short: (§2)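 MCF-7 cells were seeded at 1.5 × 10^5 cells/mL, grown 24 h at 37°, then exposed continuously for 48 h. Adherent and floating cells were harvested by trypsinisation, cytospun onto slides and fixed in 4% paraformaldehyde for 1 h at room temperature. DNA fragmentation was detected by fluorescein TUNEL with DAPI counterstain under fluorescence microscopy. Apoptotic percentage came from ≥400 cells over ≥5 random fields. Controls were untreated cells and 40 nM doxorubicin.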

[5] = system: MCF7; test: Induction of apoptosis in human MCF7 cells assessed as fragmentation of genomic DNA at 19.2 uM after 48 hrs by TUNEL assay; in short: as §2
[6] = system: MCF7; test: Induction of apoptosis in human MCF7 cells assessed as fragmentation of genomic DNA at 15.5 uM after 48 hrs by TUNEL assay; in short: as §2
[7] = system: MCF7; test: Induction of apoptosis in human MCF7 cells assessed as fragmentation of genomic DNA at 15.3 uM after 48 hrs by TUNEL assay; in short: as §2
[8] = system: MCF7; test: Induction of apoptosis in human MCF7 cells assessed as fragmentation of genomic DNA at 26 uM after 48 hrs by TUNEL assay; in short: as §2
[9] = system: MCF7; test: Induction of apoptosis in human MCF7 cells assessed as fragmentation of genomic DNA at 0.043 uM after 48 hrs by TUNEL assay
[10] = system: MCF7; test: Induction of apoptosis in human MCF7 cells assessed as fragmentation of genomic DNA at 22.3 uM after 48 hrs by TUNEL assay; in short: as §2

C/C(=C\CC[C@@H](C)[C@@]1(C)C[C@H]2O[C@]23[C@]1(C)CCC(=O)[C@@]31CC[C@H]2C(C)(C)[C@@H](O)CC[C@@]21C)C(=O)O
GI50 [1]: 68.6 µM | GI50 [2]: 63.8 µM | GI50 [3]: 86.4 µM

C[C@H](CC(=O)C[C@H](C)C(=O)O)C1=CC[C@@]2(C)[C@@H]3CC[C@H]4C(C)(C)[C@H](O)CC[C@]4(C)C3=CC[C@]12C
Activity [4]: 2.34% | GI50 [1]: 36.9 µM | GI50 [2]: 19.4 µM | GI50 [3]: 34.8 µM

C/C(=C\C=C/[C@@H](C)[C@@]1(C)C[C@H]2O[C@]23[C@]1(C)CCC(=O)[C@@]31CC[C@H]2C(C)(C)[C@@H](O)CC[C@@]21C)C(=O)O
GI50 [1]: 70.3 µM | GI50 [2]: 69.6 µM | GI50 [3]: 95.7 µM

COC(=O)/C(C)=C/[C@H]1C[C@@H](C)[C@]2(C)[C@@H](C=C3C4=C(CC[C@]32C)[C@@]2(C)CC[C@@H](O)C(C)(C)[C@@H]2CC4)O1
GI50 [1]: 30.4 µM | GI50 [2]: 19.2 µM | Activity [5]: 2.97% | GI50 [3]: 29.7 µM

COC(=O)[C@@H](C)CC(=O)C[C@@H](C)C1=CC[C@@]2(C)[C@@H]3CC[C@H]4C(C)(C)[C@@H](O)CC[C@]4(C)C3=CC[C@]12C
GI50 [1]: > 100 µM | GI50 [2]: > 100 µM | GI50 [3]: > 100 µM

CC(=O)O[C@H]1CC[C@]2(C)C3=CC[C@]4(C)C([C@H](C)CC(=O)C[C@H](C)C(=O)O)=CC[C@@]4(C)[C@@H]3CC[C@H]2C1(C)C
GI50 [1]: 22.1 µM | GI50 [2]: 15.5 µM | Activity [6]: 5.33% | GI50 [3]: 30.6 µM

COC(=O)/C(C)=C/[C@H]1C[C@@H](C)[C@]2(C)[C@@H](C=C3C4=C(CC[C@]32C)[C@@]2(C)CC[C@@H](OC(C)=O)C(C)(C)[C@@H]2CC4)O1
GI50 [1]: 34.4 µM | GI50 [2]: 15.3 µM | GI50 [3]: 28.6 µM | Activity [7]: 23.54%

COC(=O)/C(C)=C/[C@H](O)C[C@@H](C)[C@]1(C)CC(=O)C2=C3CC[C@H]4C(C)(C)[C@H](O)CC[C@]4(C)[C@H]3CC[C@]21C
GI50 [1]: 42.7 µM | GI50 [2]: 26 µM | GI50 [3]: 44.7 µM | Activity [8]: 26.36%

COc1cccc2c1C(=O)c1c(O)c3c(c(O)c1C2=O)C[C@@](O)(C(=O)CO)C[C@@H]3O[C@H]1C[C@H](N)[C@H](O)[C@H](C)O1 [DOXORUBICIN]
GI50 [1]: 0.094 µM | GI50 [2]: 0.043 µM | Activity [9]: 26.02% | GI50 [3]: 0.093 µM

COC(=O)/C(C)=C/[C@H](O)C[C@@H](C)[C@]1(C)CC=C2C3=C(CC[C@]21C)[C@@]1(C)CC[C@@H](O)C(C)(C)[C@@H]1CC3 [GARCIHOMBRONANES C]
GI50 [1]: 37.9 µM | GI50 [2]: 22.3 µM | Activity [10]: 17.36% | GI50 [3]: 38.6 µM
